Drawing on ChEMBL document CHEMBL2150888, “Conformationally constrained peptides from CD2 to modulate protein-protein interactions between CD2 and CD58” (J Med Chem, 2011), this text covers inhibition, viability and IC50 for 7 compounds.

By inhibition is commonly meant the drop in the measured response relative to a control, in per cent. Broadly, the pIC50 is −log10 of the IC50, conventionally taken in molar units.

pIC50: −log10 of the molar value. *1 amine or outer side, *2 acyl side, *3 side chain or, on linkers, in order; H or OH if unused. Where a SMILES comes first, the peptide text is derived from it. [ ]: non-standard residue; d: D form. X1 = O=C(CCc1cccc2c1oc1c(CCN[*:1])cccc12)[*:2] Some results are limits rather than exact numbers.

The subject of data set [1] is T-cell. Briefly: Inhibition of T-cell response to type 2 collagen in type 2 collagen primed T cells derived from transgenic mouse expressing functional HLA-DQ8 by [3H]thymidine incorporation assay. It counts as cell-based. In outline:
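Lymph node cells (draining popliteal, caudal, lumbar) taken 10 days after intradermal tail-base immunization of HLA-DQ8 transgenic mice with 200 µg native chick CII in CFA (1:1). 1 × 10^6 LNC challenged in vitro with CII at 50 µg/mL, with peptide at four concentrations (10–.01 µM); 3H-thymidine (1 µCi/well) pulse for last 18 h; Δcpm = test minus medium control; mean ±S.D., N = 4.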

Data set [2] in a line: Toxicity in human Caco2 cells assessed as cell viability incubated for 2 hrs by CellTiter-Glo assay. The class given is cell-based. As to conditions: Caco-2 cells, read-out: Activity. The essentials: (§1)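 Caco-2 cells exposed to peptide (200–0.1 µM, diluted in serum-free medium from DMSO stock) for 2 and 3 h, washed with PBS, then CellTiter-Glo luminescence read. Blank-subtracted, with 0.1% SDS and 1% DMSO controls. Viability relative to cells without peptide; triplicates in two independent runs.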
A general note: Cellular ATP, detected with luciferase, serves as a proxy for viable cell number.

The nature of data set [3]: Toxicity in human Jurkat cells assessed as cell viability incubated for 2 hrs by CellTiter-Glo assay. It counts as cell-based. As to conditions: read-out: Activity. In outline:
(§2)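 Jurkat suspensions treated in tubes with peptide (diluted in serum-free medium from DMSO stock) for 2 h, washed by centrifugation, then CellTiter-Glo luminescence read on a microplate. Blank-subtracted, with SDS and 1% DMSO controls. Viability relative to cells without peptide; triplicates in two independent runs.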

The target of data set [4] is T1, Lymphocyte function-associated antigen 3/T-cell surface antigen CD2 (Homo sapiens) (UniProt P06729+P19256). Kind of data set: (§3) Inhibition of CD2-CD58 protein-protein interaction assessed as inhibition of cell adhesion between CD58 expressing human Caco2 cells and CD2 expressing human Jurkat cells by BCECF-AM fluorescent dye based fluorimetric assay. Further details: concentration or dose not given beside the values. As to conditions: concentration not given here.

The target in data set [5] is T1, Lymphocyte function-associated antigen 3/T-cell surface antigen CD2 (Homo sapiens). Kind of data set: Inhibition of CD2-CD58 protein-protein interaction assessed as inhibition of cell adhesion between CD58 expressing human Caco2 cells and CD2 expressing human Jurkat cells at =< 1 uM by BCECF-AM fluorescent dye based fluorimetric assay.
Data set [6] addresses T2, Lymphocyte function-associated antigen 3/T-cell surface antigen CD2 (Homo sapiens, UniProt P06729+P19256).
T2 sequence (P06729 whole entry): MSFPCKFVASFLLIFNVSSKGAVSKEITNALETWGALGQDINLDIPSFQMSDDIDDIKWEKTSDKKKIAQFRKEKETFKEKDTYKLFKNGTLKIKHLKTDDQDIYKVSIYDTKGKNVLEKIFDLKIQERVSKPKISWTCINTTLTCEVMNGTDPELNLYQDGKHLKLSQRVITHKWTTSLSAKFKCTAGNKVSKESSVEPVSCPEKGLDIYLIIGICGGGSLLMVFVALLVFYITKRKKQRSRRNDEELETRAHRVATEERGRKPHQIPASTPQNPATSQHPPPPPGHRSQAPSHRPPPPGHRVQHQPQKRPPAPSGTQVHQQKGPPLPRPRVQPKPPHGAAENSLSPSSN
T2 sequence (P19256 whole entry): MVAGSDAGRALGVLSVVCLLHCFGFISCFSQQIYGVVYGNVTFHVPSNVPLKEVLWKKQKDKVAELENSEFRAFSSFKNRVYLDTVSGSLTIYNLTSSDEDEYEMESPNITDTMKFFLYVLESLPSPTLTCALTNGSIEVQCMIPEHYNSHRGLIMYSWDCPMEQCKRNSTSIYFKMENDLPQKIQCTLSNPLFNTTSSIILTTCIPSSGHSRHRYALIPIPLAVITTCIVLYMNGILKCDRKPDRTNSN
Described as §3.

The nature of data set [7]: Toxicity in human Jurkat cells assessed as cell viability at 200 yuM incubated for 2 hrs by CellTiter-Glo assay. As to conditions: read-out: Activity. It counts as cell-based. In outline: as §2
A short description of data set [8]: Toxicity in human Caco2 cells assessed as cell viability at 200 uM incubated for 2 hrs by CellTiter-Glo assay. It counts as cell-based. As to conditions: Caco-2 cells, read-out: Activity. The essentials: as §1

For `CC[C@H](C)[C@@H]1NC(=O)[C@H](CC(=O)O)NC(=O)[C@H](CC(=O)O)NC(=O)[C@@H]2CCCN2C(=O)[C@H]2CCCN2C(=O)[C@H](CC(=O)O)NC(=O)[C@H](Cc2ccc(O)cc2)NC(=O)[C@H]([C@@H](C)CC)NC(=O)[C@H](CO)NC(=O)[C@H](CCCCN)NC1=O`, in data set [1], the inhibition result was “Dose-dependent effect”. Also, the viability at 2 h in data set [2] and in data set [3] was above 95% throughout.
Turning to `CC[C@H](C)[C@@H]1NC(=O)[C@H](CCCCN)NC(=O)[C@H](CC(=O)O)NC(=O)[C@H](CC(=O)O)NC(=O)[C@@H]2CCCN2C(=O)[C@H]2CCCN2C(=O)[C@H](CC(=O)O)NC(=O)[C@H](Cc2ccc(O)cc2)NC1=O`, in data set [4], the inhibition is below 20%.
Same read-out and setting: then `CC[C@H](C)[C@@H]1NC(=O)[C@H](CC(=O)O)NC(=O)[C@H](CC(=O)O)NC(=O)CCc2cccc3c2Oc2c(cccc2-3)CCNC(=O)[C@H](CC(=O)O)NC(=O)[C@H](Cc2ccc(O)cc2)NC(=O)[C@H]([C@@H](C)CC)NC(=O)[C@H](CO)NC(=O)[C@H](CCCCN)NC1=O` (cyclo(DDIKSIYD[X1])), with below 20%; and `CC[C@H](C)[C@@H]1NC(=O)[C@H](CCCCN)NC(=O)[C@H](CC(=O)O)NC(=O)[C@H](CC(=O)O)NC(=O)CCc2cccc3c2Oc2c(cccc2-3)CCNC(=O)[C@H](CC(=O)O)NC(=O)[C@H](Cc2ccc(O)cc2)NC1=O` (cyclo(DDKIYD[X1])), with below 20%.
For the compound `CC[C@H](C)[C@@H]1NC(=O)[C@H](Cc2ccc(O)cc2)NC(=O)[C@H](CC(=O)O)NC(=O)CCc2cccc3c2Oc2c(cccc2-3)CCNC(=O)[C@H](CC(=O)O)NC(=O)[C@H](CC(=O)O)NC(=O)[C@H](CCCCN)NC1=O` (cyclo(DD[X1]DYIK)), in data set [5], the inhibition was 80%. The pIC50 in data set [6] is 7.95. Besides, the viability at 2 h in data set [2] and in data set [3] was above 95% in each case. In addition, the viability at 2 h, 200 µM in data set [7] and in data set [8] was 90% each time.
Turning to `CC[C@H](C)[C@@H]1NC(=O)[C@H](Cc2ccc(O)cc2)NC(=O)[C@H](CC(=O)O)NC(=O)CCc2cccc3c2Oc2c(cccc2-3)CCNC(=O)[C@H](CC(=O)O)NC(=O)[C@H](CC(=O)O)NC(=O)[C@H]([C@@H](C)CC)NC(=O)[C@H](CCCCN)NC(=O)[C@H](CO)NC1=O` (cyclo(DD[X1]DYISKI)), the inhibition in data set [4] was below 20%.
In the case of H-KGKTDAISVKAI-NH2, the inhibition in data set [4] amounted to 18%.
